Reference: ChEMBL document CHEMBL4689842, “EUbOPEN Chemogenomics Library wave 1” (2021)

Tested on: U2OS
Assay: Multiplex assay against U2OS
Assay type: toxicity, cell-based
Conditions: human
Outline: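 Values for tubulin, mitochondrial-mass and membrane-permeability phenotypes are per cents of cells with healthy nuclei. These cells were identified by CellPathfinder machine-learning gating of live cells that had been stained at seeding with Hoechst33342, BioTracker Green Microtubule Cytoskeleton Dye, MitoTracker Red and Annexin V Alexa Fluor 680 and imaged on a CQ1 microscope at 37°C and 5% CO2 after compound addition. The gating first set Hoechst high-intensity objects apart from normal cells, then split normal cells into healthy, pyknosed or fragmented nuclei, and pyknosed cells into mitotic or apoptotic.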

[1] = 12 h, 1 µM, compound concentration 1 uM, replicate 1
[2] = 12 h, 1 µM, compound concentration 1 uM, replicate 2
[3] = 12 h, 10 µM, compound concentration 10 uM, replicate 1
[4] = 12 h, 10 µM, compound concentration 10 uM, replicate 2
[5] = 24 h, 1 µM, compound concentration 1 uM, replicate 1
[6] = 24 h, 1 µM, compound concentration 1 uM, replicate 2
[7] = 24 h, 10 µM, compound concentration 10 uM, replicate 1
[8] = 24 h, 10 µM, compound concentration 10 uM, replicate 2
[9] = 48 h, 1 µM, compound concentration 1 uM, replicate 1
[10] = 48 h, 1 µM, compound concentration 1 uM, replicate 2
[11] = 48 h, 10 µM, compound concentration 10 uM, replicate 1
[12] = 48 h, 10 µM, compound concentration 10 uM, replicate 2

Nc1ccc(C(=O)Nc2cccc(-c3nc(N4CCOCC4)c4oc5ncccc5c4n3)c2)cn1
Population Apoptotic (%) [1]: 42% | Population Fragmented Nuclei (%) [1]: 20% | Population Healthy Nuclei (%) [1]: 64% | Population Hoechst High Intensity Objects (%) [1]: 10% | Population Mitochondria Different-Phenotype (%) [1]: 36% | Population Mitotic Cells (%) [1]: 57% | Population Normal (%) [1]: 89% | Population Pyknosed Nuclei (%) [1]: 15% | Population Tubulin-Different-Phenotype (%) [1]: 54% | Total Cell Count [1]: 215 | Population Apoptotic (%) [2]: 9% | Population Healthy Nuclei (%) [2]: 61% | Population Mitochondria Different-Phenotype (%) [2]: 21% | Population Mitotic Cells (%) [2]: 90% | Population Pyknosed Nuclei (%) [2]: 17% | Population Tubulin-Different-Phenotype (%) [2]: 28% | Total Cell Count [2]: 55 | Population Apoptotic (%) [3]: 56% | Population Fragmented Nuclei (%) [3]: 57% | Population Healthy Nuclei (%) [3]: 24% | Population Hoechst High Intensity Objects (%) [3]: 21% | Population Mitochondria Different-Phenotype (%) [3]: 83% | Population Mitotic Cells (%) [3]: 43% | Population Normal (%) [3]: 78% | Population Pyknosed Nuclei (%) [3]: 18% | Population Tubulin-Different-Phenotype (%) [3]: 93% | Total Cell Count [3]: 191 | Population Apoptotic (%) [4]: 51% | Population Fragmented Nuclei (%) [4]: 62% | Population Healthy Nuclei (%) [4]: 15% | Population Hoechst High Intensity Objects (%) [4]: 19% | Population Mitochondria Different-Phenotype (%) [4]: 76% | Population Mitotic Cells (%) [4]: 48% | Population Normal (%) [4]: 80% | Population Pyknosed Nuclei (%) [4]: 22% | Population Tubulin-Different-Phenotype (%) [4]: 90% | Total Cell Count [4]: 69 | Population Apoptotic (%) [5]: 46% | Population Fragmented Nuclei (%) [5]: 16% | Population Healthy Nuclei (%) [5]: 65% | Population Hoechst High Intensity Objects (%) [5]: 7% | Population Mitochondria Different-Phenotype (%) [5]: 31% | Population Mitotic Cells (%) [5]: 53% | Population Normal (%) [5]: 92% | Population Pyknosed Nuclei (%) [5]: 17% | Population Tubulin-Different-Phenotype (%) [5]: 51% | Total Cell Count [5]: 221 | Population Apoptotic (%) [6]: 21% | Population Fragmented Nuclei (%) [6]: 28% | Population Healthy Nuclei (%) [6]: 52% | Population Hoechst High Intensity Objects (%) [6]: 5% | Population Mitochondria Different-Phenotype (%) [6]: 42% | Population Mitotic Cells (%) [6]: 78% | Population Normal (%) [6]: 95% | Population Pyknosed Nuclei (%) [6]: 18% | Population Tubulin-Different-Phenotype (%) [6]: 27% | Total Cell Count [6]: 57 | Population Apoptotic (%) [7]: 80% | Population Fragmented Nuclei (%) [7]: 59% | Population Healthy Nuclei (%) [7]: 14% | Population Hoechst High Intensity Objects (%) [7]: 23% | Population Mitochondria Different-Phenotype (%) [7]: 88% | Population Mitotic Cells (%) [7]: 19% | Population Normal (%) [7]: 76% | Population Pyknosed Nuclei (%) [7]: 26% | Population Tubulin-Different-Phenotype (%) [7]: 81% | Total Cell Count [7]: 201 | Population Apoptotic (%) [8]: 84% | Population Fragmented Nuclei (%) [8]: 60% | Population Healthy Nuclei (%) [8]: 5% | Population Hoechst High Intensity Objects (%) [8]: 19% | Population Mitochondria Different-Phenotype (%) [8]: 100% | Population Mitotic Cells (%) [8]: 15% | Population Normal (%) [8]: 80% | Population Pyknosed Nuclei (%) [8]: 34% | Population Tubulin-Different-Phenotype (%) [8]: 100% | Total Cell Count [8]: 80 | Population Apoptotic (%) [9]: 57% | Population Fragmented Nuclei (%) [9]: 18% | Population Healthy Nuclei (%) [9]: 60% | Population Hoechst High Intensity Objects (%) [9]: 9% | Population Mitochondria Different-Phenotype (%) [9]: 28% | Population Mitotic Cells (%) [9]: 42% | Population Normal (%) [9]: 90% | Population Pyknosed Nuclei (%) [9]: 21% | Population Tubulin-Different-Phenotype (%) [9]: 45% | Total Cell Count [9]: 240 | Population Apoptotic (%) [10]: 25% | Population Fragmented Nuclei (%) [10]: 28% | Population Healthy Nuclei (%) [10]: 53% | Population Hoechst High Intensity Objects (%) [10]: 7% | Population Mitochondria Different-Phenotype (%) [10]: 22% | Population Mitotic Cells (%) [10]: 75% | Population Normal (%) [10]: 92% | Population Pyknosed Nuclei (%) [10]: 17% | Population Tubulin-Different-Phenotype (%) [10]: 24% | Total Cell Count [10]: 56 | Population Fragmented Nuclei (%) [11]: 62% | Population Healthy Nuclei (%) [11]: 5% | Population Hoechst High Intensity Objects (%) [11]: 23% | Population Mitochondria Different-Phenotype (%) [11]: 76% | Population Normal (%) [11]: 76% | Population Pyknosed Nuclei (%) [11]: 31% | Population Tubulin-Different-Phenotype (%) [11]: 66% | Total Cell Count [11]: 244 | Population Apoptotic (%) [12]: 91% | Population Fragmented Nuclei (%) [12]: 65% | Population Healthy Nuclei (%) [12]: 8% | Population Hoechst High Intensity Objects (%) [12]: 16% | Population Mitochondria Different-Phenotype (%) [12]: 100% | Population Mitotic Cells (%) [12]: 8% | Population Normal (%) [12]: 83% | Population Pyknosed Nuclei (%) [12]: 26% | Population Tubulin-Different-Phenotype (%) [12]: 100% | Total Cell Count [12]: 98
